ChEMBL document CHEMBL1177847, “Combating oxidative stress in epilepsy: design, synthesis, quantum chemical studies and anticonvulsant evaluation of 1-(substituted benzylidene/ethylidene)-4-(naphthalen-1-yl)semicarbazides” (Eur J Med Chem, 2010)

What was measured:
[1] = tested on: Mus musculus; assay: Restoration of GSH peroxidase activity in subcutaneous pentylenetetrazole treated Swiss albino mouse brain assessed per mg of protein at 100 mg/kg, ip after 4 hrs; format: functional; conditions: route intraperitoneal
Method in brief: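 Brain homogenate came from PTZ-treated mice 4 h after 100 mg/kg i.p. dosing, using the 10500 × g supernatant. Samples were equilibrated 5 min at 25 °C, started with H2O2, and A340 was followed for 5 min. n = 6.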

[2] = tested on: Mus musculus; assay: Neurotoxicity in ip dosed Swiss albino mouse assessed as minimum dose required to cause impair in motor coordination after 0.5 hrs by rotarod test; format: toxicity, organism-based; conditions: in vivo
Method in brief: (§1)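 Rotarod motor-impairment test in male Swiss albino mice dosed i.p. at 30, 100 or 300 mg/kg in 5% gum acacia/water. Mice that fell off the rotating rod within 30 s during pretraining were excluded. The dose at which animals fell off was recorded at 0.5 and 4 h.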

[3] = tested on: Mus musculus; assay: Reduction of lipid peroxidation in subcutaneous pentylenetetrazole treated Swiss albino mouse brain assessed reduction of malondialdehyde level per mg of protein at 100 mg/kg, ip after 4 hrs by TBARS assay; format: functional; conditions: route intraperitoneal
Method in brief: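 PTZ-treated mice were dosed at 100 mg/kg i.p. and decapitated 4 h after the last injection. Brains were homogenized in four volumes of ice-cold 50 mM Tris-HCl, pH 7.4, and spun at 3000 × g for 15 min. TBARS in the supernatant was read at 532 nm in the upper organic layer and expressed as nmol MDA/mg protein. n = 6, mean ± S.E.M.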

[4] = tested on: Rattus norvegicus; assay: Anticonvulsant activity against subcutaneous pentylenetetrazole-induced seizures in Wistar albino rat at 50 mg/kg, ip after 0.25 hrs; format: functional; conditions: route intraperitoneal
[5] = tested on: Mus musculus; assay: Neurotoxicity in ip dosed Swiss albino mouse assessed as minimum dose required to cause impair in motor coordination after 4 hrs by rotarod test; format: toxicity, organism-based; conditions: in vivo; method in brief: as §1
[6] = tested on: Mus musculus; assay: Anticonvulsant activity against subcutaneous pentylenetetrazole-induced seizures in ip dosed Swiss albino mouse assessed as minimum effective dose after 4 hrs; format: functional; conditions: read-out: MED
Method in brief: (§2)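 Male Swiss albino mice (18–25 g) were dosed i.p. with the compound in 5% gum acacia/water at 30, 100 or 300 mg/kg. Thirty minutes later they received PTZ 85 mg/kg (CD97) and were watched for seizures over 4 h. Readings at 0.5 and 4 h gave the lowest dose active in half or more of the animals. Myoclonic jerks were noted separately.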

[7] = tested on: Mus musculus; assay: Restoration of GSH level in subcutaneous pentylenetetrazole treated Swiss albino mouse brain assessed per gram of tissue at 100 mg/kg, ip after 4 hrs; format: functional; conditions: route intraperitoneal
Method in brief: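 Brains were taken from PTZ-treated mice 4 h after 100 mg/kg i.p. dosing. Tissue was deproteinized with an equal volume of 10% TCA for 2 h at 4 °C and centrifuged at 2000 g for 15 min. The supernatant was mixed with 0.4 M Tris (pH 8.9) containing 0.02 M EDTA, and 0.01 M DTNB was added before spectrophotometric reading. n = 6.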

[8] = tested on: Rattus norvegicus; assay: Anticonvulsant activity against subcutaneous pentylenetetrazole-induced seizures in Wistar albino rat at 50 mg/kg, ip after 2 hrs; format: functional
[9] = tested on: Mus musculus; assay: Anticonvulsant activity against maximal electroshock-induced seizures in ip dosed Swiss albino mouse assessed as minimum effective dose after 4 hrs; format: functional; conditions: read-out: MED
Method in brief: (§3)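 Male Swiss albino mice (18–25 g) received the compound suspended in 5% gum acacia/water, i.p. at 30, 100 and 300 mg/kg (one to four animals per dose). Maximal electroshock was applied at 0.5 and 4 h. Protection meant abolition of the hind limb tonic extensor component. The lowest dose protecting half or more of the mice was recorded.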

[10] = tested on: Mus musculus; assay: Restoration of SOD activity in subcutaneous pentylenetetrazole treated Swiss albino mouse brain assessed per mg of protein at 100 mg/kg, ip after 4 hrs; format: functional; conditions: route intraperitoneal
Method in brief: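 The ethanol phase of an ethanol/chloroform (5:3) extract of brain supernatant was used, from PTZ-treated mice 4 h after 100 mg/kg i.p. Superoxide was generated by xanthine–xanthine oxidase at pH 10.2 with NBT, 20 min at 25 °C. The reaction was stopped with CuCl2 and read at 560 nm. One unit gives 50% inhibition of NBT reduction; results are expressed as U/mg protein. n = 6.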

[11] = tested on: Mus musculus; assay: Anticonvulsant activity against maximal electroshock-induced seizures in ip dosed Swiss albino mouse assessed as minimum effective dose after 0.5 hrs; format: functional; conditions: read-out: MED; method in brief: as §3
[12] = tested on: Mus musculus; assay: Anticonvulsant activity against subcutaneous pentylenetetrazole-induced seizures in ip dosed Swiss albino mouse assessed as minimum effective dose after 0.5 hrs; format: functional; conditions: read-out: MED; method in brief: as §2
[13] = tested on: Rattus norvegicus; assay: Anticonvulsant activity against subcutaneous pentylenetetrazole-induced seizures in Wistar albino rat at 50 mg/kg, ip after 1 hr; format: functional
[14] = tested on: Rattus norvegicus; assay: Anticonvulsant activity against subcutaneous pentylenetetrazole-induced seizures in Wistar albino rat at 50 mg/kg, ip after 0.5 hrs; format: functional

Structure (SMILES): COc1cc(/C=N/NC(=O)Nc2cccc3ccccc23)cc(OC)c1OC
- Activity [1]: 1.97 U
- Activity [2]: 300 mg/kg
- Activity [3]: 1.87 nmol
- Activity [4]: 25%
- Activity [5]: 300 mg/kg
- minimal effective dose [6]: 100 mg/kg
- Activity [7]: 24.56 µg
- Activity [8]: 50%
- minimal effective dose [9]: 100 mg/kg
- Activity [10]: 1.77 U
- minimal effective dose [11]: 100 mg/kg
- minimal effective dose [12]: 100 mg/kg
- Activity [13]: 75%
- Activity [14]: 100%
